Source: publication PMC5470083 (Molecular imaging, 2016)
Read-outs that look alike come from different tables or passages of the source. Blank lines part the entries; values can stand above or below the molecule they belong to.

Tests used:
tau (NFTs) [1] = molecular target: T1, tau (NFTs) (Homo sapiens, UniProt P10636); assay type: binding; conditions: 1 µmol/L compound, human AD slices, n = 3
Target sequence in this assay (P10636 623-708 limits assumed): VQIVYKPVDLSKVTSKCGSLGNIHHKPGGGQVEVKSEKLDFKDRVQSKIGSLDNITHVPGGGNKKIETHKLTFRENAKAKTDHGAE

PHF tau = PHF tau (Homo sapiens, UniProt P10636); assay type: binding
amyloid plaques = amyloid plaques (Homo sapiens, UniProt P05067); assay type: binding
Aβ = Aβ (Homo sapiens, UniProt P05067); experiment: In vitro autoradiography binding inhibition of [11C]PiB on human AD brain slices; conditions: for % Block ± SD of tracer binding: 1 µmol/L compound, tracer 13 nmol/L [11C]PiB, human AD slices, n = 3
[2] = Biodistribution in normal NMRI mice; assay type: in vivo, mouse; conditions: for %ID/g Blood / %ID/g Bone / %ID/g Brain / %ID/g Cerebellum / %ID/g Cerebrum / %ID/g Heart / %ID/g Kidneys / %ID/g Liver / %ID/g Lungs / %ID/g Muscle / %ID/g Pancreas / %ID/g Spleen: iv
In short: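 Healthy male NMRI mice (30-40 g) under 2.5% isoflurane in O2 received about 0.9 MBq of 18F-labelled tracer by tail vein. They were decapitated at 2, 10, 30 and 60 min PI (n = 4/time point). Blood and organs were weighed and γ-counted. Blood, bone and muscle were taken as 7%, 12% and 40% of body mass. Blood clearance was calculated as the 2 min to 60 min activity ratio.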

[3] = Plasma radiometabolite analysis; assay type: in vivo, mouse; conditions: normal mice
In short: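 NMRI mice under isoflurane (2.5% in O2) received about 3.7 MBq of 18F-labelled tracer via a lateral tail vein. They were decapitated at 2, 10, 30 or 60 min PI (n = 3/time point). EDTA blood was kept on ice and spun at 2330 ×g for 10 min. Plasma (0.5 mL) was spiked with 10 µg authentic unlabelled compound and run on C18 HPLC. Fractions were γ-counted for % intact tracer, reported as mean ± SD.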

[4] = Perfused brain radiometabolite analysis; assay type: in vivo, mouse; conditions: normal mice
tau (NFTs) [5] = molecular target: T1, tau (NFTs); assay type: binding
Target sequence in this assay (P10636 623-695 limits assumed): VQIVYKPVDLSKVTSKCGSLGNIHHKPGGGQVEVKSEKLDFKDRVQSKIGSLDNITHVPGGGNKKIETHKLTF

NFTs = conditions: autoradiography on human AD brain tissue sections; ref [8],[11]; cited from earlier work
[6] = read-out: % Block ± SD of tracer binding
[7] = read-out: Inhibition of [11C]PiB binding, summary statements

Chain of PHF tau (P10636 623-695 limits assumed): as above
Chain of amyloid plaques (P05067 672-711 limits assumed): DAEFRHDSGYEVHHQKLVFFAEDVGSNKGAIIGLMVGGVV
Chain of Aβ (P05067 672-711 limits assumed): as above

Molecule: COc1ccc(CCN2CCC(Nc3nc4ccccc4n3Cc3ccc(F)cc3)CC2)cc1 [Astemizole]
Ki (PHF tau): > 4000 nM
Ki (amyloid plaques): > 4400 nM

Molecule: Cc1c(OCC(F)(F)F)ccnc1C[S+]([O-])c1nc2ccccc2[nH]1 (stereo not shown) [Lansoprazole]
Ki (PHF tau): > 4000 nM
Ki (amyloid plaques): > 4400 nM

Molecule: [11CH3]Nc1ccc(-c2nc3ccc(O)cc3s2)cc1 [PiB, 2-[4-([^11C]methylamino)phenyl]benzothiazol-6-ol]
% Block ± SD of tracer binding (Aβ): 57 ± 0.0%
Ki (PHF tau): 129 nM

Molecule: [18F]c1ccc(-c2ccc3c(c2)[nH]c2ccncc23)cn1 [T807, 7-[6-[^18F]fluoropyridin-3-yl]-5H-pyrido-[4,3-b]indole]
%ID/g Blood ([2]; blood, 2 min PI): 1.5 ± 0.2 %ID/g
2/60 min activity ratio Blood (clearance from blood) ([2]; blood, 2 min to 60 min activity ratio): 2.5
%ID/g Blood ([2]; blood, 10 min PI): 0.7 ± 0.0 %ID/g
%ID/g Blood ([2]; blood, 30 min PI): 0.7 ± 0.1 %ID/g
%ID/g Blood ([2]; blood, 60 min PI): 0.6 ± 0.1 %ID/g
%ID/g Bone ([2]; 2 min PI): 0.1 ± 0.1 %ID/g
%ID/g Bone ([2]; 10 min PI): 1.4 ± 0.2 %ID/g
%ID/g Bone ([2]; 60 min PI): 0.1 ± 0.0 %ID/g
%ID/g Brain ([2]; brain, 2 min PI): 7.5 ± 1.1 %ID/g
2/60 min activity ratio Brain ([2]; brain, 2 min to 60 min activity ratio): 18.3
%ID/g Brain ([2]; brain, 10 min PI): 2.6 ± 0.5 %ID/g
%ID/g Brain ([2]; brain, 30 min PI): 0.8 ± 0.4 %ID/g
%ID/g Brain ([2]; brain, 60 min PI): 0.4 ± 0.2 %ID/g
%ID/g Cerebellum ([2]; 2 min PI): 8.5 ± 1.4 %ID/g
%ID/g Cerebellum ([2]; 10 min PI): 2.4 ± 0.5 %ID/g
%ID/g Cerebellum ([2]; 30 min PI): 0.8 ± 0.4 %ID/g
%ID/g Cerebellum ([2]; 60 min PI): 0.4 ± 0.2 %ID/g
%ID/g Cerebrum ([2]; 2 min PI): 7.2 ± 1.0 %ID/g
%ID/g Cerebrum ([2]; 10 min PI): 2.6 ± 0.5 %ID/g
%ID/g Cerebrum ([2]; 30 min PI): 0.8 ± 0.4 %ID/g
%ID/g Cerebrum ([2]; 60 min PI): 0.4 ± 0.2 %ID/g
%ID/g Heart ([2]; 2 min PI): 6.8 ± 0.9 %ID/g
%ID/g Heart ([2]; 10 min PI): 2.1 ± 0.3 %ID/g
%ID/g Heart ([2]; 30 min PI): 1.3 ± 0.3 %ID/g
%ID/g Heart ([2]; 60 min PI): 1.0 ± 0.1 %ID/g
%ID/g Kidneys ([2]; 2 min PI): 35.9 ± 6.2 %ID/g
%ID/g Kidneys ([2]; 10 min PI): 25.6 ± 3.0 %ID/g
%ID/g Kidneys ([2]; 30 min PI): 15.8 ± 5.0 %ID/g
%ID/g Kidneys ([2]; 60 min PI): 13.0 ± 2.6 %ID/g
%ID/g Liver ([2]; 2 min PI): 12.6 ± 2.4 %ID/g
%ID/g Liver ([2]; 10 min PI): 14.6 ± 1.0 %ID/g
%ID/g Liver ([2]; 30 min PI): 20.7 ± 1.8 %ID/g
%ID/g Liver ([2]; 60 min PI): 18.1 ± 2.2 %ID/g
%ID/g Lungs ([2]; 2 min PI): 25.1 ± 11.9 %ID/g
%ID/g Lungs ([2]; 10 min PI): 4.2 ± 1.8 %ID/g
%ID/g Lungs ([2]; 30 min PI): 3.9 ± 1.2 %ID/g
%ID/g Lungs ([2]; 60 min PI): 2.1 ± 0.7 %ID/g
%ID/g Muscle ([2]; 2 min PI): 3.0 ± 1.8 %ID/g
%ID/g Muscle ([2]; 10 min PI): 1.4 ± 0.3 %ID/g
%ID/g Muscle ([2]; 30 min PI): 0.6 ± 0.1 %ID/g
%ID/g Muscle ([2]; 60 min PI): 0.5 ± 0.1 %ID/g
%ID/g Pancreas ([2]; 2 min PI): 4.1 ± 2.2 %ID/g
%ID/g Pancreas ([2]; 10 min PI): 4.7 ± 0.7 %ID/g
%ID/g Pancreas ([2]; 30 min PI): 2.1 ± 0.8 %ID/g
%ID/g Pancreas ([2]; 60 min PI): 1.5 ± 0.6 %ID/g
%ID/g Spleen ([2]; 2 min PI): 15.7 ± 5.1 %ID/g
%ID/g Spleen ([2]; 10 min PI): 13.8 ± 12.5 %ID/g
%ID/g Spleen ([2]; 30 min PI): 3.8 ± 1.3 %ID/g
%ID/g Spleen ([2]; 60 min PI): 3.1 ± 1.7 %ID/g
Mean % ± SD of intact tracer, plasma ([3]; 2 min after injection, n = 3): 99 ± 1%
Mean % ± SD of intact tracer, plasma ([3]; 2 min after injection, n = 3, listed as [^18F]T807): 99%
Mean % ± SD of intact tracer, plasma ([3]; 10 min after injection, n = 3): 84 ± 5%
Mean % ± SD of intact tracer, plasma ([3]; 30 min after injection, n = 3): 60 ± 14%
Mean % ± SD of intact tracer, plasma ([3]; 30 min after injection, n = 3, listed as [^18F]T807): 60%
Mean % ± SD of intact tracer, plasma ([3]; 60 min after injection, n = 3): 45 ± 4%
Mean % ± SD of intact tracer, perfused brain ([4]; 10 min after injection, n = 3): 100 ± 0%
Mean % ± SD of intact tracer, perfused brain ([4]; 10 min after injection, n = 3, listed as [^18F]T807): ~100%
Mean % ± SD of intact tracer, perfused brain ([4]; 60 min after injection, n = 3): 99 ± 1%
Mean % ± SD of intact tracer, perfused brain ([4]; 60 min after injection, n = 3, listed as [^18F]T807): ~100%
% Block ± SD of tracer binding (tau (NFTs) [1]; tracer 7 nmol/L [18F]T808): 94 ± 0.0%
% Block ± SD of tracer binding (tau (NFTs) [5]; 1 µmol/L compound, tracer 28 nmol/L [18F]T807, human AD slices, n = 3): 88 ± 0.0%
inhibition at 1 µM (tau (NFTs) [5]; [6]): 88%
% Block ± SD of tracer binding (Aβ): 11 ± 0.1%
inhibition at 1 µM (Aβ; [6]): 11%
inhibition at 1 µM (Aβ; [7]): < 17%
Ki (PHF tau): 1.1 nM
Ki (amyloid plaques): 247 nM
Kd (NFTs): 15 nM
fold higher binding affinity for NFTs over Aβ (NFTs): 25 fold

Other lines, results leading:

% Block ± SD of tracer binding (tau (NFTs) [1]; tracer 10 nmol/L [18F]T808): 29 ± 0.1%
Molecule: 2-[4-(4-Fluorophenyl)phenyl]-1,3-benzothiazole [TAU3]

Ki (PHF tau): > 4000 nM
Ki (amyloid plaques): > 4400 nM
Molecule: COc1ccc(-c2csc(NN=Cc3ccccc3)n2)cc1 [TAU4, 1-Benzylidene-2-(4-(4-methoxyphenyl)thiazol-2-yl)hydrazine]

Ki (PHF tau): > 4000 nM
Ki (amyloid plaques): > 4400 nM
Molecule: COc1ccc(-c2csc(NN=Cc3ccccn3)n2)cc1 [TAU5, 2-(4-(4-Methoxyphenyl)thiazol-2-yl)-1-((pyridin-2-yl)methylene)hydrazine]

inhibition at 1 µM (Aβ; [6]): 0%
inhibition at 1 µM (Aβ; [7]): < 17%
Ki (PHF tau): > 4000 nM
Ki (amyloid plaques): > 4400 nM
Molecule: COc1ccc(-c2ccc3c(c2)[nH]c2ccncc23)cn1 [TAU6, 2-Methoxy-5-{5H-pyrido[4,3-b]indol-7-yl}pyridine]

inhibition at 1 µM (Aβ; [6]): 0%
Ki (PHF tau): 14 nM
Ki (amyloid plaques): 4.9 nM
Molecule: COc1ccc(-c2ccc3c(c2)[nH]c2ccncc23)cc1 [TAU7, 7-(4-Methoxyphenyl)-5H-pyrido[4,3-b]indole]

inhibition at 1 µM (Aβ; [6]): 0%
Ki (PHF tau): > 4000 nM
Ki (amyloid plaques): > 4400 nM
Molecule: COC(=O)c1ccc(-c2ccc3c(c2)[nH]c2ccncc23)cn1 [TAU8, Methyl 5-{5H-pyrido[4,3-b]indol-7-yl}pyridine-2-carboxylate]

% Block ± SD of tracer binding (tau (NFTs) [1]; tracer 10 nmol/L [18F]T808): 48 ± 0.0%
Molecule: Methyl 2-(4-nitrophenyl)benzo[d]thiazole-6-carboxylate [TAU2]
